Test results taken from ChEMBL document CHEMBL1909532, “Comparative evaluation of two structurally related flavonoids, isoliquiritigenin and liquiritigenin, for their oral infection therapeutic potential” (J Nat Prod, 2011).
In brackets after ≈: the same amount, converted by molar mass. Blank lines part the entries; values can stand above or below the compound they belong to. Activity calls are given as the source filed them. No cut-off for these calls is given here.

Assays:
[1] = target: Matrix metalloproteinase-9 (Homo sapiens) (UniProt P14780); assay: Inhibition of human MMP9 assessed as remaining activity at 5 ug/ml after 4 hrs by fluorimetric analysis relative to control
Matrix metalloproteinase-9 (Homo sapiens), sequence (P14780 whole entry): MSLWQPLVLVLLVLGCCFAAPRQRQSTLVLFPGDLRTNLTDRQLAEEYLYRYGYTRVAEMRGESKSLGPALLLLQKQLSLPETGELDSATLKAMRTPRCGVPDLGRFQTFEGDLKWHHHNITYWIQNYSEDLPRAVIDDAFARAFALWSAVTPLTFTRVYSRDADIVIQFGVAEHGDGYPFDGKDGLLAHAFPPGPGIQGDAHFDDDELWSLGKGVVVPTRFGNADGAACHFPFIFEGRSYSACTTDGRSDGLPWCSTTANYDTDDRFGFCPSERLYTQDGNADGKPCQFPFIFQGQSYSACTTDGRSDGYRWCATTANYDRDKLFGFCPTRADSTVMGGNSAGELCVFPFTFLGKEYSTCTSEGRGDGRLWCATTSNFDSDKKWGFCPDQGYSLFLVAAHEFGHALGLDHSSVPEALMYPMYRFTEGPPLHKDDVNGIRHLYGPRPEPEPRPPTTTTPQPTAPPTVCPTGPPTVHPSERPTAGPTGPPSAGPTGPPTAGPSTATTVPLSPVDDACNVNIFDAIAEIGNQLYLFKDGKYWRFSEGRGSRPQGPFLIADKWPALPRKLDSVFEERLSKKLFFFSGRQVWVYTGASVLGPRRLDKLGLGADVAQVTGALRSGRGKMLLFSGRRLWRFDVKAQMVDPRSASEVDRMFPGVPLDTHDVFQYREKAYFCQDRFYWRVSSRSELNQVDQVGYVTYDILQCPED
Procedure, shortened: (§1)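 Active human recombinant MMP-9 (final 100 ng/mL) in TCNB buffer (50 mM Tris-HCl, 10 mM CaCl2, 150 mM NaCl, 0.05% Brij35, pH 7.5) with fluorescein-conjugated DQ gelatin (stock 1 mg/mL); compound final 0, 5, 25 or 100 μg/mL. Incubated 4 h at 37 °C in the dark; fluorescence at ex 490/em 520 nm.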

Prevotella intermedia [2] = assay: Antibacterial activity against Prevotella intermedia ATCC 25611 by microdilution technique in presence of 10% unstimulated whole salive; type: functional, organism-based
Procedure, shortened: (§2)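 Broth microdilution growth assay, repeated in medium supplemented with 1% fetal bovine serum or with 10% unstimulated whole saliva.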

[3] = target: Transcription factor Jun (Homo sapiens) (UniProt P05412); assay: Inhibition of LPS-induced AP-1 activation in human U937 cells at 5 ug/ml after 1 hr relative to control; type: cell-based; settings: U-937
Transcription factor Jun (Homo sapiens), sequence (P05412 whole entry): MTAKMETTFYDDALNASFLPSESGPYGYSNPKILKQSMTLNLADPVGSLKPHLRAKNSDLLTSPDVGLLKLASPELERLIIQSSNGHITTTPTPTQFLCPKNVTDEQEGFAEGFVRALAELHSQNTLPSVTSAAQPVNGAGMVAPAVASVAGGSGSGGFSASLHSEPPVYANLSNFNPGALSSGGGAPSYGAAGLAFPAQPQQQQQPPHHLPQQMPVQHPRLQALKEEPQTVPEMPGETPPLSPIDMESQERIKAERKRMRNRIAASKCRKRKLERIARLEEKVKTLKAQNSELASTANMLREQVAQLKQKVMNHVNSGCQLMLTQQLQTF
Procedure, shortened: (§3)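 PMA-differentiated U937 macrophages pretreated with compound (5 μg/mL) for 1 h, then given LPS (1 μg/mL) for 1 h at 37 °C. Whole-cell extracts adjusted to 1 mg/mL protein. NF-κB p65 and AP-1 activation measured by TransAM kits; controls had no pretreatment.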

U-937 [4] = assay: Antiinflammatory activity in human U937 cells assessed as inhibition of LPS-induced IL1-beta secretion at 5 ug/ml after 24 hrs by ELISA relative to control; type: functional
Procedure, shortened: (§4)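 U937 monocytes differentiated with 10 ng/mL PMA for 48 h, then placed in RPMI-1% FBS. Pretreated 2 h with compound (0, 0.2, 1, 5 μg/mL), then stimulated with A. actinomycetemcomitans ATCC 29522 LPS (1 μg/mL) for 24 h. Cytokines and MMP-9 in supernatants measured by ELISA at 450 nm. Triplicates, two experiments, mean ± SD.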

[5] = target: T1, Collagenase (Porphyromonas gingivalis) (UniProt P33437); assay: Inhibition of Porphyromonas gingivalis ATCC 33277 collagenase assessed as remaining activity at 25 ug/ml after 4 hrs by fluorimetric analysis relative to control
T1 sequence (whole entry): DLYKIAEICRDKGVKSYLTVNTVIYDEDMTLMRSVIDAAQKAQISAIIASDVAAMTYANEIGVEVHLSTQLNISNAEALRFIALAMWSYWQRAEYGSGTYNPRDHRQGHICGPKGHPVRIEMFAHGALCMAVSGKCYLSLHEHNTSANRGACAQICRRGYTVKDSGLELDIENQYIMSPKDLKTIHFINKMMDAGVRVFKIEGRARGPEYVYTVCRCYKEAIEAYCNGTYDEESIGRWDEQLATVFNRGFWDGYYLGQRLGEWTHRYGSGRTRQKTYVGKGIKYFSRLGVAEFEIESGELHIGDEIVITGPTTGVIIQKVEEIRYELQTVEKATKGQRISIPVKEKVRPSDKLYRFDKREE
Procedure, shortened: (§5)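 Two-day P. gingivalis ATCC 33277 culture supernatant incubated with fluorescein-conjugated DQ type I collagen (stock 100 μg/mL) in TCNB buffer, compound final 0, 5, 25 or 100 μg/mL. Incubated 4 h in the dark at room temperature, then fluorescence read. Triplicates, mean ± SD.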

U-937 [6] = assay: Cytotoxicity against human U937 cells assessed as loss of cell viability by MTT assay; type: cell-based
Procedure, shortened: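 PMA-differentiated U937 macrophages exposed to LPS or compound (up to 5 μg/mL) under the 24 h stimulation protocol; viability checked by MTT assay.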

[7] = target: Matrix metalloproteinase-9 (Homo sapiens) (UniProt P14780); assay: Inhibition of human MMP9 assessed as remaining activity at 100 ug/ml after 4 hrs by fluorimetric analysis relative to control; procedure, shortened: as §1
[8] = target: T1, Collagenase (Porphyromonas gingivalis); assay: Inhibition of Porphyromonas gingivalis ATCC 33277 collagenase assessed as remaining activity at 100 ug/ml after 4 hrs by fluorimetric analysis relative to control; procedure, shortened: as §5
U-937 [9] = assay: Antiinflammatory activity in human U937 cells assessed as inhibition of LPS-induced MMP9 secretion at 5 ug/ml after 24 hrs by ELISA relative to control; type: functional; settings: U-937, 24 h; procedure, shortened: as §4
[10] = target: T1, Collagenase (Porphyromonas gingivalis); assay: Inhibition of Porphyromonas gingivalis ATCC 33277 collagenase assessed as remaining activity at 5 ug/ml after 4 hrs by fluorimetric analysis relative to control; procedure, shortened: as §5
U-937 [11] = assay: Antiinflammatory activity in human U937 cells assessed as inhibition of LPS-induced IL8 secretion at 5 ug/ml after 24 hrs by ELISA relative to control; type: functional; settings: U-937, 24 h; procedure, shortened: as §4
U-937 [12] = assay: Antiinflammatory activity in human U937 cells assessed as inhibition of LPS-induced of IL6 secretion at 5 ug/ml after 24 hrs by ELISA relative to control; type: functional; procedure, shortened: as §4
U-937 [13] = assay: Antiinflammatory activity in human U937 cells assessed as inhibition of LPS-induced TNFalpha secretion at 5 ug/ml after 24 hrs by ELISA relative to control; type: functional; settings: U-937, 24 h; procedure, shortened: as §4
[14] = target: Matrix metalloproteinase-9 (Homo sapiens) (UniProt P14780); assay: Inhibition of human MMP9 assessed as remaining activity at 25 ug/ml after 4 hrs by fluorimetric analysis relative to control; procedure, shortened: as §1
Prevotella intermedia [15] = assay: Antibacterial activity against Prevotella intermedia ATCC 25611 by microdilution technique in presence of 1% fetal bovine serum; type: functional, organism-based; procedure, shortened: as §2
[16] = target: Transcription factor p65 (Homo sapiens) (UniProt Q04206); assay: Inhibition of LPS-induced NF-kappaB p65 activation in human U937 cells at 5 ug/ml after 1 hr relative to control; type: cell-based; settings: U-937; procedure, shortened: as §3
Transcription factor p65 (Homo sapiens), sequence (Q04206 whole entry): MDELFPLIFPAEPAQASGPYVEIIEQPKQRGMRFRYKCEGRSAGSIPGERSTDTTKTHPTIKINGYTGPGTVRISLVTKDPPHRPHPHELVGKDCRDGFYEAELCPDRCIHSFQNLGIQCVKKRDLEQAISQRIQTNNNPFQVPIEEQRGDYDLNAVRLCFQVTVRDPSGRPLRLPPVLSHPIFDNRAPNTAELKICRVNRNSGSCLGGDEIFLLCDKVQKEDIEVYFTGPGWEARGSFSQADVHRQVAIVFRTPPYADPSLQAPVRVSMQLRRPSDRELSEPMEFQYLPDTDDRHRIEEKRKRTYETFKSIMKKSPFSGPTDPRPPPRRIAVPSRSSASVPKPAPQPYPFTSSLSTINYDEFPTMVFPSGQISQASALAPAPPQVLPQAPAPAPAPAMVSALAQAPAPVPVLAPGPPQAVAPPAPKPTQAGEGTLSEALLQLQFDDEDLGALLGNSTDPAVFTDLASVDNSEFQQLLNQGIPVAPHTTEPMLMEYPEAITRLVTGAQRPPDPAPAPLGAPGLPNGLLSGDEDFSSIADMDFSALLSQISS

Prevotella intermedia [17] = assay: Antibacterial activity against Prevotella intermedia ATCC 25611 at 40 ug/ml assessed as growth inhibition by microdilution technique relative to untreated control; type: functional; settings: read-out: GI
Procedure, shortened: (§6)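 Broth microdilution against each strain; MIC read as lowest concentration with no growth. Growth also expressed as percent of compound-free control (set to 100%). Triplicate assays, two independent experiments, mean ± SD; Student's t test, p < 0.01.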

[18] = target: T1, Collagenase (Porphyromonas gingivalis); assay: Inhibition of Porphyromonas gingivalis ATCC 33277 collagenase assessed at 100 ug/ml after 4 hrs by fluorimetric analysis relative to control; procedure, shortened: as §5
U-937 [19] = assay: Antiinflammatory activity in human U937 cells assessed as inhibition of LPS-induced CCL5 secretion at 5 ug/ml after 24 hrs by ELISA relative to control; type: functional; procedure, shortened: as §4
Fusobacterium nucleatum [20] = assay: Antibacterial activity against Fusobacterium nucleatum ATCC 25586 by microdilution technique; type: functional, organism-based; procedure, shortened: as §6
U-937 [21] = assay: Antiinflammatory activity in human U937 cells assessed as inhibition of LPS-induced IL1-beta secretion after 24 hrs by ELISA; type: functional, cell-based; procedure, shortened: as §4
U-937 [22] = assay: Antiinflammatory activity in human U937 cells assessed as inhibition of LPS-induced CCL5 secretion after 24 hrs by ELISA; type: functional, cell-based; procedure, shortened: as §4
Prevotella intermedia [23] = assay: Antibacterial activity against Prevotella intermedia ATCC 25611 assessed as growth inhibition at 5 ug/ml by microdilution technique relative to untreated control; type: functional; settings: read-out: GI; procedure, shortened: as §6
Porphyromonas gingivalis [24] = assay: Bactericidal activity against Porphyromonas gingivalis ATCC 33277 at 40 ug/ml by microdilution technique; type: functional, organism-based
Procedure, shortened: (§7)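 MBC: aliquots from wells without visible growth spread on agar plates and incubated five days under appropriate conditions; MBC is the lowest concentration giving no colonies.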

Porphyromonas gingivalis [25] = assay: Antibacterial activity against Porphyromonas gingivalis ATCC 33277 by microdilution technique in presence of 10% unstimulated whole salive; type: functional, organism-based; procedure, shortened: as §2
Prevotella intermedia [26] = assay: Bactericidal activity against Prevotella intermedia ATCC 25611 at 20 ug/ml by microdilution technique; type: functional, organism-based; procedure, shortened: as §7
U-937 [27] = assay: Antiinflammatory activity in human U937 cells assessed as inhibition of LPS-induced IL1-beta secretion at 0.2 ug/ml after 24 hrs by ELISA relative to control; type: functional, cell-based; procedure, shortened: as §4
Fusobacterium nucleatum [28] = assay: Antibacterial activity against Fusobacterium nucleatum ATCC 25586 at 40 ug/ml assessed as growth inhibition by microdilution technique relative to untreated control; type: functional; settings: read-out: GI; procedure, shortened: as §6
U-937 [29] = assay: Antiinflammatory activity in human U937 cells assessed as inhibition of LPS-induced IL8 secretion after 24 hrs by ELISA; type: functional, cell-based; procedure, shortened: as §4
Porphyromonas gingivalis [30] = assay: Antibacterial activity against Porphyromonas gingivalis ATCC 33277 by microdilution technique in presence of 1% fetal bovine serum; type: functional, organism-based; procedure, shortened: as §2
U-937 [31] = assay: Antiinflammatory activity in human U937 cells assessed as inhibition of LPS-induced IL6 secretion after 24 hrs by ELISA; type: functional, cell-based; procedure, shortened: as §4
U-937 [32] = assay: Antiinflammatory activity in human U937 cells assessed as inhibition of LPS-induced TNFalpha secretion after 24 hrs by ELISA; type: functional, cell-based; procedure, shortened: as §4
U-937 [33] = assay: Antiinflammatory activity in human U937 cells assessed as inhibition of LPS-induced IL6 secretion at 0.2 ug/ml after 24 hrs by ELISA relative to control; type: functional, cell-based; procedure, shortened: as §4
Fusobacterium nucleatum [34] = assay: Antibacterial activity against Fusobacterium nucleatum ATCC 25586 by microdilution technique in presence of 10% unstimulated whole salive; type: functional, organism-based; procedure, shortened: as §2
Porphyromonas gingivalis [35] = assay: Antibacterial activity against Porphyromonas gingivalis ATCC 33277 by microdilution technique; type: functional; procedure, shortened: as §6
Prevotella intermedia [36] = assay: Antibacterial activity against Prevotella intermedia ATCC 25611 by microdilution technique; type: functional; procedure, shortened: as §6
Fusobacterium nucleatum [37] = assay: Antibacterial activity against Fusobacterium nucleatum ATCC 25586 by microdilution technique in presence of 1% fetal bovine serum; type: functional, organism-based; procedure, shortened: as §2

Activity [1]: 95%
inhibition [3]: 20%
Activity [5]: 82%
Activity [7]: 87%
Activity [8]: 79%
Activity [10]: 83%
Activity [14]: 95%
inhibition [16]: 39%
inhibition [18]: 21%
Structure (SMILES): O=C1C[C@@H](c2ccc(O)cc2)Oc2cc(O)ccc21 [LIQUIRTIGENIN]
Activity (Prevotella intermedia [2]): Active
inhibition at 5 µg/mL (U-937 [4]; U-937, 24 h): 34%
Activity (U-937 [6]): Non-toxic
inhibition at 5 µg/mL (U-937 [9]): 24%
inhibition at 5 µg/mL (U-937 [11]): 11%
inhibition at 5 µg/mL (U-937 [12]; U-937, 24 h): 23%
inhibition at 5 µg/mL (U-937 [13]): 17%
Activity (Prevotella intermedia [15]): Active
inhibition of growth at 40 µg/mL (Prevotella intermedia [17]): 85%
inhibition at 5 µg/mL (U-937 [19]; U-937, 24 h): 24%

Activity [1]: 97%
inhibition [3]: Active
Activity [5]: 78%
Activity [7]: 67%
Activity [8]: 48%
Activity [10]: 82%
MIC (Porphyromonas gingivalis [35]): 40 µg/mL (≈ 156 µM)
Activity [14]: 91%
inhibition [16]: Active
MIC (Prevotella intermedia [36]): 10 µg/mL (≈ 39 µM)
inhibition [18]: 52%
Structure (SMILES): O=C(/C=C/c1ccc(O)cc1)c1ccc(O)cc1O [ISOLIQUIRITIGENIN]
Activity (Prevotella intermedia [2]): Active
Activity (Fusobacterium nucleatum [20]): Dose-dependent effect
inhibition (U-937 [21]): Dose-dependent effect
inhibition (U-937 [4]): Active
Activity (U-937 [6]): Non-toxic
inhibition (U-937 [22]): Dose-dependent effect
inhibition of growth at 5 µg/mL (Prevotella intermedia [23]): 58%
inhibition (Porphyromonas gingivalis [24]): inactive
Activity (Porphyromonas gingivalis [25]): Active
inhibition (Prevotella intermedia [26]): Active
inhibition (U-937 [27]): Active
inhibition of growth at 40 µg/mL (Fusobacterium nucleatum [28]): 70%
inhibition (U-937 [29]): Dose-dependent effect
Activity (Porphyromonas gingivalis [30]): Active
inhibition at 5 µg/mL (U-937 [9]): 89%
inhibition (U-937 [31]): Dose-dependent effect
inhibition (U-937 [32]): Dose-dependent effect
inhibition (U-937 [33]): Active
Activity (Fusobacterium nucleatum [34]): Active
inhibition at 5 µg/mL (U-937 [11]): 34%
inhibition (U-937 [12]): Active
Activity (Porphyromonas gingivalis [35]): Dose-dependent effect
inhibition at 5 µg/mL (U-937 [13]): 87%
Activity (Prevotella intermedia [15]): Active
Activity (Prevotella intermedia [36]): Dose-dependent effect
Activity (Fusobacterium nucleatum [37]): Active
inhibition (U-937 [19]): Active
